ChEMBL document CHEMBL4513216, “Probing the Open Global Health Chemical Diversity Library for Multistage-Active Starting Points for Next-Generation Antimalarials” (ACS Infect Dis, 2020)

Test: Toxicity liver stage against HepG2, at 10uM
Format: cell-based
Design: test concentration 10 uM, cell line HepG2-A16-CD81EGFP
Settings: human, HepG2-A16-CD81EGFP cells; read-out: INHIBITION
How it was run: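 Uninfected HepG2-A16-CD81EGFP cells, 3 × 10^3 per well, 1536-well, plated on prespotted compound at 10 μM final, parasite-free screening media added to match infected plates; puromycin 10 μM positive, DMSO 0.5% negative; run in parallel with 48 h PbLuc assay at 37 °C, 5% CO2; viability by CellTiter-Glo luminescence, normalized to controls.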

| SMILES | cytotoxicity at 10 µM [%] |
| --- | --- |
| Cc1c(C)n2c(SCC(=O)N3CCCCC3)nnc2[nH]c1=O | 3.33 |
| COc1ccc2nnc(CCC(=O)Nc3nc4c(s3)CCC4)n2n1 | -4.8 |
| CC(=O)N1C[C@@H](F)[C@@H](OCc2nc3ccc(C#N)cc3[nH]2)C1 | -0.302 |
| Cc1noc([C@@H]2C[C@H](NC(=O)Nc3cccc(F)c3)CN2C)n1 | -2.17 |
| COc1cccc(CN2CCCCCC2c2sccc2C)c1O (stereo unspecified) | 7.18 |
| COCCn1ccc2c(C(=O)NCC3CCCO3)cccc21 (stereo unspecified) | 1.53 |
| CCCS(=O)(=O)c1ccc(N2CCC(Cc3ccccc3)CC2)nn1 | -7.91 |
| COc1ccc(S(=O)(=O)NCCCc2ccc(N(C)C)cc2)cc1F | -2.59 |
| COc1ccccc1C(=O)N1CC2(COC(C)(C)OC2)C1 | -6.4 |
| CC(C)C(=O)N1CCC(C2C(=O)Nc3ccccc32)CC1 (stereo unspecified) | -1.54 |
| CCN1C(=O)CCCC12CCCN(C(=O)c1occc1C)C2 (stereo unspecified) | 2.88 |
| Cn1nnc2c1CCN(C(=O)CC1CC1)C2COCCN1CCCC1 (stereo unspecified) | 17.4 |
| Cn1cnc2c1C(COCC1CC1)CN(C(=O)c1cccs1)C2 (stereo unspecified) | 7.63 |
| CCc1nnc2sc(-c3cc(C(C)C)n[nH]3)nn12 | -7.37 |
| O=c1c2cnc(N3CCCC3)nc2ccn1-c1cccc(C(F)(F)F)c1 | 16.9 |
| O=C(CCc1nc2cccnc2[nH]1)NCc1cccnc1 | 7.72 |
| CCOc1ccc(N2CCCN=C2NC(=O)c2cccc(Cl)c2)cc1 | -10.1 |
| O=C(Cn1cccn1)N1CCC(c2nnc(-c3ccsc3)o2)CC1 | 6.88 |
| CS(=O)(=O)N1CCCCCC1c1cc(-c2ccc(F)cc2)no1 (stereo unspecified) | 2.97 |
| CCC(=O)N1CCCCC1c1nc(O)c2c(n1)CN(S(=O)(=O)CC)CC2 (stereo unspecified) | 1.7 |
| Cc1cnc(-c2nc(C3CCN(Cc4ccccc4O)CC3)no2)cn1 | 3.66 |

| SMILES | cytotoxicity at 10 µM [%] |
| --- | --- |
| Cc1noc(CNc2cc3c(cc2Cl)OCCCO3)n1 | -1.49 |
| Cc1cc(C)cc(NCCC(=O)NCc2cccnc2N(C)C)c1 | -0.211 |
| Cc1nnc(CN2CCCC2c2ccc3c(c2)OCCO3)n1C (stereo unspecified) | -0.379 |
| CC(C)N1CCC(NC(=O)c2cn(-c3ccc(F)cc3)nn2)C1 (stereo unspecified) | -5.05 |
| O=C(NCCCC(=O)N1Cc2ccccc2C1)NCc1ccsc1 | -15 |
| CCN(CC)S(=O)(=O)c1ccc(OC)c(NC(=O)CSC)c1 | -10 |
| CCCN1CCCC1c1nc(Cc2ccc(F)cc2)no1 (stereo unspecified) | -2.74 |
| Cc1nc(-c2ccco2)ccc1C(=O)NCCN1CCN(C)CC1 | 3.88 |
| CC(C)(C)NC(=O)COc1ccc(Oc2ccccn2)cc1 | 7.32 |
| CN(C)CCOc1ccc(CNC(=O)c2cccc3[nH]ncc23)cc1 | 7.99 |
| CC(=O)Cn1cc(C#N)c(=O)c2cc(Br)ccc21 | -7.06 |
| COC(C)c1nc(CN2CCNCC2)cs1 (stereo unspecified) | 4.68 |
| CC(C)S(=O)(=O)NCC1CCCN(C(=O)c2ccc(F)cc2)C1 (stereo unspecified) | 4.68 |
| CC1CCCN(C(=O)Nc2ccc(F)c(C(N)=O)c2)C1 (stereo unspecified) | -7.48 |
| Cc1cc(N2CCCC2c2nnc3n2CCCCC3)nc(C)n1 (stereo unspecified) | 9.59 |
| COc1ccc(C)cc1CN(Cc1ncc(C)o1)C1CCN(C)C1 (stereo unspecified) | -0.76 |
| CS(=O)(=O)NC1CCN(CCc2ccccc2)CC1 | -1.76 |
| CCc1nsc(NC2CC(=O)N(C(C)(C)C)C2)n1 (stereo unspecified) | 5.6 |
| CC(C)N(CC(N)=O)C(=O)CCC(=O)c1ccc(F)cc1F | 0.529 |
| COCc1nc(C(=O)N2CCN(Cc3ccsc3)CC2)cs1 | -0.684 |
| Cc1nc(CNC(=O)N2CCCC(c3ncc[nH]3)C2)sc1C (stereo unspecified) | -0.331 |

| SMILES | cytotoxicity at 10 µM [%] |
| --- | --- |
| Cc1nc(C2CCCN(C(=O)CCCOc3cccc(F)c3)C2)no1 (stereo unspecified) | 9.91 |
| Cc1ccc(-c2nc(CN3CCOC(c4ccccc4)C3)cs2)o1 (stereo unspecified) | -8.11 |
| CN(CCCC#N)C1CCCN(Cc2noc(C3CC3)n2)C1 (stereo unspecified) | -14.5 |
| CN1CCN(CCCNC(=O)c2cc(Cl)c3c(c2)OCO3)CC1 | -16.7 |
| C[C@H]1CN(C(=O)c2cccnc2)C[C@@]12CCN(CCN1CCCC1)C2=O | -4.71 |
| CC(C)SCCn1ccc2[nH]c(=O)c(C#N)cc2c1=O | 3.18 |
| O=C1OC2(CCN(C(=O)C3NCCc4[nH]cnc43)CC2)c2ccccc21 (stereo unspecified) | -7.05 |
| COc1cccc([C@H]2CN(C(=O)c3cc(C)on3)C[C@@H]2N)c1 | 3.14 |
| Cc1nn(CCN2CCSCC2)cc1CNCc1ccccn1 | 2.28 |
| CCOCc1nc2c(c(N(C)Cc3nonc3C)n1)CCNCC2 | 6.7 |
| N#Cc1cccc(N2CCCC(CO)(Cc3ccccc3F)C2)n1 (stereo unspecified) | 1.54 |
| CC(C)(CN1CCC(Cc2ccc(CO)cc2)C1)N1CCOCC1 (stereo unspecified) | -2.71 |
| CCc1c(C)nn(CCNC(=O)c2csc(C)n2)c1C | -2.78 |
| CN(C)S(=O)(=O)N1CCOCC1CC(=O)NCCOc1ccccc1 (stereo unspecified) | 2.38 |
| Cc1cc(CC(C)NC(=O)c2cccc(CC3CCNCC3)c2)[nH]n1 (stereo unspecified) | 11.1 |
| Cc1csc(Nc2nccnc2C2CCCN2C(=O)C(C)C)n1 (stereo unspecified) | 1.3 |
| Fc1ccc(-c2nc(CNC3CCc4ncnn4C3)co2)cc1 (stereo unspecified) | -4.2 |
| CC(C)c1nc(CN2CCCCC2Cn2cncn2)cs1 (stereo unspecified) | -5.06 |
| Cc1ccc(C(=O)Nc2nc(C)no2)cc1 | -1.81 |
| CC(C)c1nn(C)c(N(C)C)c1CNCc1ccc(CO)c(F)c1 | -5.4 |
| CNC(=O)NC(=O)CCN1CCN(c2ccc(C(=O)OC)cc2)CC1C (stereo unspecified) | -17.8 |

| SMILES | cytotoxicity at 10 µM [%] |
| --- | --- |
| Cn1cnc2c1CCN(Cc1csc(-c3ccccc3)n1)C2 | -1.04 |
| Cn1cc(Cl)cc1C(=O)N1CCN(CCc2cccs2)CC1 | -11.8 |
| COc1cc(CNCC2CNc3ccnn3C2)ccn1 (stereo unspecified) | -0.65 |
| CN(CC(=O)N1CCCC1c1noc(C2CC2)n1)Cc1ccccc1 (stereo unspecified) | -5.09 |
| Cc1ccccc1CC(=O)N(C)C1CCCC1 | 6.33 |
| COc1ccc(Br)c(C(=O)N2CCC(c3n[nH]c(C4CC4)n3)CC2)c1 | -1.44 |
| CCn1cnnc1CNC(=O)N1CCN(Cc2ccccc2)CC1 | -1.3 |
| COc1c(C2CCCN2C(=O)c2cccc(C(N)=O)c2)c(C)nn1C (stereo unspecified) | 0.192 |
| Cc1cc(CN2CCN(C(=O)c3sccc3C(C)C)CC2)no1 | -0.962 |
| CN(C)S(=O)(=O)N1C[C@@H]2CN(Cc3ccoc3)CCO[C@@H]2C1 | 12.2 |
| O=C(C1=CCCC1)N1CCC[C@]2(C[C@@H](Oc3ncccc3F)CO2)C1 | -15.5 |
| Cc1cccc(CN2C[C@@H]3CN(C(=O)c4ccco4)C[C@@H]3C2=O)n1 | -0.42 |
| Cc1cccc(CN2C[C@@H]3CN(C(=O)c4ccsc4)C[C@@H]3C2=O)n1 | 5.86 |
| CC(=O)N1CC(=O)N(c2cnn(C)c2)CC12CCN(Cc1ccsc1)C2 (stereo unspecified) | -17.6 |
| C[C@@H]1CN(Cc2ccoc2)C[C@]12CCN(CC(=O)N(C)C)C2=O | 2.11 |
| CC(=O)N1[C@H](CN(C)C)C[C@@H]2CN(C(=O)c3cncc(C)c3)CC[C@@H]21 | 3.76 |
| CS(=O)(=O)N1CCO[C@@H]2CCN(Cc3ccncc3)CC[C@H]21 | 1.15 |
| COc1cc(N2CCO[C@H]3[C@@H](Oc4cccnc4)CC[C@@H]32)ncn1 | -3.33 |
